Measurements from ChEMBL document CHEMBL4190252, “Synthesis, antitumor activity and CDK1 inhibiton of new thiazole nortopsentin analogues” (Eur J Med Chem, 2017).

Target: Cyclin-dependent kinase 1/cyclin B1 (Homo sapiens, UniProt P06493)
Test: Inhibition of recombinant human full length His-tagged CDK1/cyclin B expressed in baculovirus expression system after 60 mins in presence of omnia peptide substrate by fluorescence based assay
In short: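 Recombinant human CDK1/cyclin B in kinase buffer with Omnia peptide substrate, ATP and DTT, with inhibitor at 0.1–10 µM. Reactions ran for 60 min at 30 °C, with fluorescence read at ex 360/em 485 nm. Initial velocity came from the RFU-versus-time slope and was plotted against concentration for a dose-response IC50 fit. Values are mean±SD of two determinations.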

Cyclin-dependent kinase 1/cyclin B1, sequence (P06493 whole entry): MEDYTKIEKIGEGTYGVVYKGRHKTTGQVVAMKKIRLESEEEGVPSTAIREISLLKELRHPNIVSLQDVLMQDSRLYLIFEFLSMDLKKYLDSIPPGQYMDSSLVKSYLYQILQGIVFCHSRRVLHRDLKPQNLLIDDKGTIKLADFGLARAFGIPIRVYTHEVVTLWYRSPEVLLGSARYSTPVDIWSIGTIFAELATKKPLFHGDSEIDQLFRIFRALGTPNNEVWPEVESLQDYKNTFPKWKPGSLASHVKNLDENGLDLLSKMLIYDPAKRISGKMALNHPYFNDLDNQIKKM
Cyclin-dependent kinase 1/cyclin B1, sequence (P14635 whole entry, further chain): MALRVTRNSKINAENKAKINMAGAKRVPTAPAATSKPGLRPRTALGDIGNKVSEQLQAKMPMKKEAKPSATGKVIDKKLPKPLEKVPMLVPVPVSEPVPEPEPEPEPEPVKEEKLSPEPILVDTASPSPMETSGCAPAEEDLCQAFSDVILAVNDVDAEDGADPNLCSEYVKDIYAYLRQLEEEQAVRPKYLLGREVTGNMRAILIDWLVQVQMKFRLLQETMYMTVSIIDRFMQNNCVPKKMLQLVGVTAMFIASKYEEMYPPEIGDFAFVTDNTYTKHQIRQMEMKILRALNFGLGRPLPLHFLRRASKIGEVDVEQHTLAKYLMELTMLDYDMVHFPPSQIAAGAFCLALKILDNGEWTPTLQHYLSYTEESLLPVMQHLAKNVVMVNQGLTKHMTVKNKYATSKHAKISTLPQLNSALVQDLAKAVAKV

IC50: 0.97 µM
SMILES: Cn1cc(-c2nc(-c3cn(C)c4ncccc34)cs2)c2cc(F)ccc21
